# Assays:
# [1] = tested on: Human immunodeficiency virus 1; assay: In vitro antiviral activity in HIV-1 CEM-SS cytoprotection assay.; type: functional, organism-based; conditions: Human immunodeficiency virus 1, CEM-SS
# Outline: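 Cytoprotection assay using CEM-SS cells infected with HIV-1 RF. Run in duplicate, with triplicates at each compound concentration; individual triplicates varied by 10% or less.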
# CEM-SS = assay: In vitro cytotoxicity against CEM-SS cells.; type: functional, cell-based; conditions: Homo sapiens
# Outline: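 Growth inhibition of CEM-SS cells measured alongside the HIV-1 cytoprotection assay. Run in duplicate, with triplicates at each concentration; individual triplicates varied by 10% or less.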
Compound,EC50 [1],IC50 (CEM-SS)
C[C@H](NC(=O)c1ccccc1SC(=O)NCCBr)C(N)=O,0.92 µM,8 µM
NC(=O)CCNC(=O)c1ccccc1SC(=O)NCCBr,0.48 µM,4.9 µM
